Measurements taken from ChEMBL document CHEMBL1136818, “The development of new triazole based inhibitors of tumor necrosis factor-alpha (TNF-alpha) production” (Bioorg Med Chem Lett, 2003).
“And” between values parts separate entries of the source, which are not always exact repeats. Identical values can stand only once.

system: not listed separately; test: Half life period was determined; type: ADME, organism-based; settings: rat, in vivo

| SMILES | half-life |
| --- | --- |
| CCOCn1nnc(-c2ccc(F)cc2)c1-c1ccnc(Oc2cccc(NC(C)=O)c2)n1 | 2.2 h |

system: not listed separately; test: Clearance was determined; type: ADME, organism-based; settings: rat, in vivo

| SMILES | clearance |
| --- | --- |
| CCOCn1nnc(-c2ccc(F)cc2)c1-c1ccnc(Oc2cccc(NC(C)=O)c2)n1 | 36.5 mL/min/kg |

system: not listed separately; test: Oral bioavailability in the rat was determined; type: ADME, organism-based; settings: in vivo

| SMILES | bioavailability |
| --- | --- |
| CCOCn1nnc(-c2ccc(F)cc2)c1-c1ccnc(Oc2cccc(NC(C)=O)c2)n1 | 56% |

system: THP-1; test: Inhibitory activity against TNF-alpha production using lipopolysaccharide stimulated human monocytic cells; type: functional, cell-based; settings: Homo sapiens, THP-1
Outline: (§1)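 THP-1 human monocytic cells (2.0 × 10^5/well), in duplicate cultures, preincubated 15 min with or without inhibitor at various concentrations, then stimulated with LPS 2 μg/mL. TNF-α released measured by ELISA 4 h after stimulation; cell viability after the 4 h incubation checked by MTS assay. Standard deviation typically ±30% of the mean or less.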

| SMILES | IC50 |
| --- | --- |
| CCOCn1nnc(-c2ccnc(Oc3cccc(NC(C)=O)c3)n2)c1-c1ccc(F)cc1 | 189 nM |
| COCCn1nc(-c2ccncc2)c(-c2ccc(F)cc2)n1 | 3760 nM |
| CCOCn1nnc(-c2ccc(F)cc2)c1-c1ccnc(N[C@H](C)c2ccccc2)n1 | 46 nM |
| Fc1ccc(-c2[nH]nnc2-c2ccncc2)cc1 | 12.5 nM |
| CCOCn1nnc(-c2ccc(F)cc2)c1-c1ccnc(N[C@@H](C)c2ccccc2)n1 | 54 nM |
| O=C(Nc1ccccc1)n1nc(-c2ccncc2)c(-c2ccc(F)cc2)n1 | > 10000 nM |
| COc1ccc(S(=O)(=O)n2nc(-c3ccncc3)c(-c3ccc(F)cc3)n2)cc1 | 4800 nM |
| CCOCn1nnc(-c2ccncc2)c1-c1ccc(F)cc1 | 490 nM |
| CCOCn1nnc(-c2ccnc(NCc3ccccc3)n2)c1-c1ccc(F)cc1 | 557 nM |
| COc1ccc(-n2nc(-c3ccncc3)c(-c3ccc(F)cc3)n2)cc1 | 1320 nM |
| CCOCn1nnc(-c2ccnc(N[C@H](C)c3ccccc3)n2)c1-c1ccc(F)cc1 | 1600 nM |
| CCOCn1nnc(-c2ccc(F)cc2)c1-c1ccnc(Oc2cccc(NC(C)=O)c2)n1 | 8 nM |
| CCOCn1nnc(-c2ccc(F)cc2)c1-c1ccnc(NCc2ccccc2)n1 | 100 nM |
| CCOCn1nnc(-c2ccc(F)cc2)c1-c1ccnc(Oc2ccccc2)n1 | 74 nM |
| Fc1ccc(-c2nn(C(=S)Sc3ccccc3)nc2-c2ccncc2)cc1 | 3720 nM |
| CCOCn1nnc(-c2ccnc(N[C@@H](C)c3ccccc3)n2)c1-c1ccc(F)cc1 | 306 nM |
| CCOCn1nc(-c2ccc(F)cc2)c(-c2ccnc(Oc3ccccc3)n2)n1 | 4020 nM |
| COc1ccc(-n2nc(-c3ccncc3)c(-c3ccc(F)cc3)n2)cc1OC | 744 nM |
| COc1ccc(C(=O)n2nc(-c3ccncc3)c(-c3ccc(F)cc3)n2)cc1 | 3300 nM |
| COCn1nc(-c2ccncc2)c(-c2ccc(F)cc2)n1 | 7590 nM |
| CN(C(=O)n1nc(-c2ccncc2)c(-c2ccc(F)cc2)n1)c1ccccc1 | 1920 nM |
| CCOC(=O)n1nc(-c2ccncc2)c(-c2ccc(F)cc2)n1 | 3830 nM |
| C[S+]([O-])c1ccc(-c2nc(-c3ccc(F)cc3)c(-c3ccncc3)[nH]2)cc1 (centres undefined) [SB-203580] | 72 nM |

same assay, conditions: thp-1

| SMILES | IC50 |
| --- | --- |
| CCOCn1nnc(-c2ccnc(Oc3ccccc3)n2)c1-c1ccc(F)cc1 | 611 nM and 164 nM |
| CCOCn1nc(-c2ccncc2)c(-c2ccc(F)cc2)n1 | 490 nM |

system: THP-1; test: Inhibitory activity against TNF-alpha production using lipopolysaccharide (LPS) stimulated human monocytic cells (THP-1); NA: Not active; type: functional, cell-based; settings: not given; outline: as §1

| SMILES | IC50 |
| --- | --- |
| CCOCn1nnc(-c2ccc(F)cc2)c1-c1ccncc1 | Not Active |
